Experimental data from ChEMBL document CHEMBL4834423, “Discovery of AG-270, a First-in-Class Oral MAT2A Inhibitor for the Treatment of Tumors with Homozygous MTAP Deletion” (J Med Chem, 2021).

What was measured:
[1] = cells; details: Homo sapiens, HCT-116, 72 h
[2] = target: Cytochrome P450 2C9 (Homo sapiens, UniProt P11712); experiment: Inhibition of CYP2C9 (unknown origin) assessed as inactivation relative to control; type: ADME
[3] = system: KP-4; experiment: Anticancer activity in MTAP-null human KP-4 cells xenografted mouse model assessed as inhibition of SAM production at 10 mg/kg, po qd treated for 38 days relative to control; type: functional; details: KP-4, po, 912 h, time 38 day
How it was run: (§1)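 Subcutaneous KP4 MTAP-null xenograft mice, 12 per arm (60 animals), dosed orally once daily on days 24−38 at 10−200 mg/kg. Tumor SAM levels and plasma compound exposure were monitored; plasma sampled up to 24 h after the last dose. Mean tumor volume and body weight change were tracked; error bars are SEM.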

[4] = target: S-adenosylmethionine synthase isoform type-2 (Homo sapiens, UniProt P31153); experiment: Inhibition of recombinant human MAT2A expressed in baculovirus infected Sf9 cells assessed as S-adenosyl methionine production using L-methionine as substrate incubated for 60 mins followed by substrate addition and measured after 60 mins relative to control; design: concentration or dose not given beside the values
[5] = target: T1, UDP-glucuronosyltransferase 1A1 (Homo sapiens, UniProt P22309); experiment: Inhibition of UGT1A1 (unknown origin); type: ADME
T1 sequence (P22309 whole entry): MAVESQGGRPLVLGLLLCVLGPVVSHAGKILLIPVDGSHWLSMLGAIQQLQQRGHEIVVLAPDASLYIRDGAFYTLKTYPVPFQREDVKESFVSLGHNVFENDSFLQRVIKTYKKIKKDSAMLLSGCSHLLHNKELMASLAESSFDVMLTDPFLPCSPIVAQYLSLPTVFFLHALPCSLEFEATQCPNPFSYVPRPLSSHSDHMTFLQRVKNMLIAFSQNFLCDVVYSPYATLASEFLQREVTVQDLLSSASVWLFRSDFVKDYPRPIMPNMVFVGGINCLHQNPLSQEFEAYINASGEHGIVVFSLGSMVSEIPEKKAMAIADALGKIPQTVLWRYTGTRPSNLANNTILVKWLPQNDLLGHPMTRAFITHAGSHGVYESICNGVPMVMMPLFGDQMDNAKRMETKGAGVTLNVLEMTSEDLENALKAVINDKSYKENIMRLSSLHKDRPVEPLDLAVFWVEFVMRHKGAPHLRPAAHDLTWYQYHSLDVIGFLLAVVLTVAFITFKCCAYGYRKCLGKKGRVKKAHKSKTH

[6] = Oral bioavailability in dog at 5 mg/kg; type: ADME, organism-based, Canis lupus familiaris; details: in vivo
[7] = Solubility of compound at pH 7.4; type: physicochemical; details: buffer
[8] = Solubility of compound at pH 2; type: physicochemical; details: buffer
[9] = system: KP-4; experiment: Anticancer activity in MTAP-null human KP-4 cells xenografted mouse model assessed as tumor growth inhibition at 10 mg/kg, po qd treated for 38 days relative to control; type: functional; details: KP-4, po, 912 h, time 38 day, read-out: TGI
How it was run: as §1

[10] = target: T2, Solute carrier organic anion transporter family member 1B1 (Homo sapiens, UniProt Q9Y6L6); experiment: Inhibition of OATP1B1 (unknown origin); type: ADME
T2 sequence (Q9Y6L6 whole entry): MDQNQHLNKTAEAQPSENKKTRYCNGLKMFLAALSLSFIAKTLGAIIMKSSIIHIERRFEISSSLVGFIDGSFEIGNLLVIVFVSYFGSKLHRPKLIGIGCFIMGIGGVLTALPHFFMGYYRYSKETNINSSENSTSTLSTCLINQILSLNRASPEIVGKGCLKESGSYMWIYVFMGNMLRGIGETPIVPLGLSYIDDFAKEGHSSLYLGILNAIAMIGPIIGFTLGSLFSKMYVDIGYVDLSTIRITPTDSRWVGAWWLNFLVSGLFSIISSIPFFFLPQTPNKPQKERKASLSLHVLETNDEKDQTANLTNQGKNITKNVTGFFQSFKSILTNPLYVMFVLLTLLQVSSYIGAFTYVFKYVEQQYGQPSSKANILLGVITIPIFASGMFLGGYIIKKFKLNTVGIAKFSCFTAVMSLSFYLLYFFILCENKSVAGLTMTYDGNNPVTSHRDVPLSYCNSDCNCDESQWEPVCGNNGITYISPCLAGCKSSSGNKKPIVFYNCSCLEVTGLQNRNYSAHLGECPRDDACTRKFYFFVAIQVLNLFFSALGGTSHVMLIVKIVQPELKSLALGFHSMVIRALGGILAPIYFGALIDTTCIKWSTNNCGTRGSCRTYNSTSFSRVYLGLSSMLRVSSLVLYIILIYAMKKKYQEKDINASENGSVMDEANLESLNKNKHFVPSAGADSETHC

Sequence of S-adenosylmethionine synthase isoform type-2 (P31153 whole entry, looked up, canonical isoform): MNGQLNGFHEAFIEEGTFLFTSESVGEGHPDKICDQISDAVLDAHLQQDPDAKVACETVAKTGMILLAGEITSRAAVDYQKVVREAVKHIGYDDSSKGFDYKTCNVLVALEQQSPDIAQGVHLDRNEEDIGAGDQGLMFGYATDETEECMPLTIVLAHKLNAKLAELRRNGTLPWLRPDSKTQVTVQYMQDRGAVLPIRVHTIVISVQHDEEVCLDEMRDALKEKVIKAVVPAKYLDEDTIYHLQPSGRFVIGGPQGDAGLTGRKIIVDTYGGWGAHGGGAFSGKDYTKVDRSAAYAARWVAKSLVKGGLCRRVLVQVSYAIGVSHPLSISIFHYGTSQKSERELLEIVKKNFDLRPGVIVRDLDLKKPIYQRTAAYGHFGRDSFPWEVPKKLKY
Sequence of Cytochrome P450 2C9 (P11712 whole entry): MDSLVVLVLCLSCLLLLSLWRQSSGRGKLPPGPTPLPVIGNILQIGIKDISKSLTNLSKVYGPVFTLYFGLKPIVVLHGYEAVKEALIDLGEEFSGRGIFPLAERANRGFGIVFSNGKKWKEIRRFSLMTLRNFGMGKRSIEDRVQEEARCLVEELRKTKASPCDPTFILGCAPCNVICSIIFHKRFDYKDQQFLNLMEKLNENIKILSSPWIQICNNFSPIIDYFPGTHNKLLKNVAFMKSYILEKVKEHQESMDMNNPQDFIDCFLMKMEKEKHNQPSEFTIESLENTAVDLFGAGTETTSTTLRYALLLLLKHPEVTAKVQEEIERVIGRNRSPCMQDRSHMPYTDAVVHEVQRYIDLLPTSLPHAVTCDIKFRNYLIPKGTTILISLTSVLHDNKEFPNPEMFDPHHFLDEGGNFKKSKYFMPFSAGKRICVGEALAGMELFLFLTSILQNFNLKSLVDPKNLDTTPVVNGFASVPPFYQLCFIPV

IC50 [1]: 20000 nM
INH [2]: > 50 µM
inhibition [4]: 91%
IC50 [5]: 1100 nM
bioavailability [6]: 48%
solubility [7]: < 0.1 µM
solubility [8]: < 0.5 µM
IC50 [10]: 2100 nM
Compound: COc1ccc(-c2c(Nc3ccccn3)[nH]c3c(C4=CCCCC4)c(-c4ccccc4)nn3c2=O)cc1
inhibition in vivo at 10 mg/kg [3]: 33.4%
inhibition in vivo at 10 mg/kg [9]: 36%
